Assay results from publication PMC8112392 (Science signaling, 2021).
“Also recorded” adds a separate entry of the source. Like-named read-outs stand apart in the source and are kept apart here.

Key:
C. jejuni 11168-O [1] = assay type: cell-based; conditions: nutrient-depleted chemotaxis assay, 2 mM ligand
Tlp10^LBD H193A = Tlp10^LBD H193A (Campylobacter jejuni, UniProt Q0PCA6, H193A); assay: biochemical; assay type: binding, C. jejuni
Tlp10^LBD N120A = Tlp10^LBD N120A (Campylobacter jejuni, UniProt Q0PCA6, N120A); assay: biochemical; assay type: binding, C. jejuni
Tlp10^LBD N115A = Tlp10^LBD N115A (Campylobacter jejuni, UniProt Q0PCA6, N115A); assay: biochemical; assay type: binding, C. jejuni
Tlp10^LBD wild type [2] = target: T1, Tlp10^LBD wild type (Campylobacter jejuni, UniProt Q0PCA6); assay: biochemical; assay type: binding; conditions: for Kd: SPR, n = 3; for SPR: binding to Tlp10^LBD by SPR
Tlp10^LBD Y70A = Tlp10^LBD Y70A (Campylobacter jejuni, UniProt Q0PCA6, Y70A); assay: biochemical; assay type: binding, C. jejuni
Tlp10^LBD wild type [3] = target: T1, Tlp10^LBD wild type; assay type: binding; conditions: competition SPR, compounds at 10x KD
Tlp10^LBD = assay: Glycan and small molecule array binding of purified Tlp10 LBD; set-up: species or system C. jejuni; conditions: for array: binding to Tlp10^LBD on glycan / small molecule array; for interaction of Tlp10^LBD with complex glycans: glycan array
C. jejuni 11168-O [4] = assay: μ-Slide chemotactic cell migration visualisation; assay type: cell-based; conditions: time-lapse imaging, 10 mM ligand
How it was run: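 Wild-type, Δtlp10 and complemented C. jejuni 11168-O cells are FITC-labelled. In a μ-Slide, the left reservoir holds bacterial suspension, and the right reservoir and transition zone hold PBS. Once cells near the transition zone, isoleucine or arginine is added to the right reservoir (final 10 mM). In the sequential test, arginine is added at 20 sec after partial migration toward isoleucine. Migration is recorded by time-lapse video at 40× magnification.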

[5] = test system: C. jejuni 11168-O adherence to Caco-2, HCT116 and HCT116MUC1 cells; assay: Adherence of C. jejuni to cultured human cells with glycan competition; assay type: cell-based; conditions: 11168-O wild-type and Δtlp10^LBDc strains, 5 mM glycan
C. jejuni 11168-O [6] = assay: μ-Slide chemotaxis cell enumeration assay; assay type: cell-based; conditions: 10 mM chemoeffector
How it was run: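 Wild-type, Δtlp10LBD and complemented strains are harvested from MHA plates into PBS, adjusted to OD600 1 and mixed 1:1 (vol:vol) with 1% LMT. The opposite μ-Slide reservoir holds chemoeffector (final 10 mM) in LMT (final 0.35%). Slides are incubated 3 h at 42°C, microaerobic. Cells in the chemoeffector reservoir are enumerated by viable count. Three biological repeats are run, each in triplicate.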

C. jejuni 11168-O [7] = assay: Biofilm assay; assay type: cell-based; conditions: 10 mM galactose
[8] = read-out: KD Tlp10^LBD H193A, SPR, mean ± s.d., n = 3
[9] = read-out: KD Tlp10^LBD N120A, SPR, mean ± s.d., n = 3
[10] = read-out: KD Tlp10^LBD N115A, SPR, mean ± s.d., n = 3
[11] = read-out: KD Tlp10^LBD Wild-type, Table 2, mean ± s.d.
[12] = read-out: KD Tlp10^LBD Y70A, SPR, mean ± s.d., n = 3
[13] = KD Tlp10^LBD Wild-type, Table 2, mean ± s.d.
[14] = KD, wild-type Tlp10^LBD, mean ± SD

| Molecule | migration of Δtlp10^LBD strain towards ligand compared to wild-type (C. jejuni 11168-O [1]) | SPR (Tlp10^LBD wild type [2]) | ligand-binding site on Tlp10^LBD (Tlp10^LBD wild type [3]) | Tlp10-mediated chemotactic response type (C. jejuni 11168-O [1]) | Kd (Tlp10^LBD H193A) | Kd (Tlp10^LBD N120A) | Kd (Tlp10^LBD N115A) | array (Tlp10^LBD) | Kd (Tlp10^LBD wild type [2]; [13]) | Kd (Tlp10^LBD wild type [2]; [14]) | Kd (Tlp10^LBD Y70A) | migration of Δtlp10^LBD cells toward ligand compared with wild-type (C. jejuni 11168-O [6]) | also measured |
| --- | --- | --- | --- | --- | --- | --- | --- | --- | --- | --- | --- | --- | --- |
| O=C(O)CCC(=O)C(=O)O [α-ketoglutarate] | not significantly affected | + | site A | – | – | – | – | – | – | – | – | – | Kd (Tlp10^LBD H193A; [8]): 370 ± 63 µM; Kd (Tlp10^LBD N120A; [9]): 580 ± 43 µM; Kd (Tlp10^LBD N115A; [10]): 630 ± 27 µM; Kd (Tlp10^LBD wild type [2]; wild-type Tlp10^LBD, mean ± SD): 403 ± 13 µM; Kd (Tlp10^LBD wild type [2]; [11]): 403 ± 13 µM; Kd (Tlp10^LBD Y70A; [12]): 385 ± 40 µM |
| N[C@@H](CC(=O)O)C(=O)O [aspartate] | – | + | both site A and site B with a preference for site B | attractants | 30.9 ± 9 µM | 48 ± 7 µM | 29.5 ± 8 µM | + | 32.3 ± 10 µM | 32.3 ± 10 µM | 38.9 ± 11 µM | – | – |
| fumarate | – | + | site A | attractants | – | – | – | + | – | – | – | – | Kd (Tlp10^LBD H193A; [8]): 213 ± 59 µM; Kd (Tlp10^LBD N120A; [9]): 317 ± 34 µM; Kd (Tlp10^LBD N115A; [10]): 242 ± 30 µM; Kd (Tlp10^LBD wild type [2]; wild-type Tlp10^LBD, mean ± SD): 282 ± 68 µM; Kd (Tlp10^LBD wild type [2]; [11]): 282 ± 68 µM; Kd (Tlp10^LBD Y70A; [12]): 185 ± 25 µM |
| CC(=O)N[C@@H](C=O)[C@@H](O[C@@H]1O[C@H](CO)[C@H](O)[C@H](O)[C@H]1O)[C@H](O[C@@H]1O[C@@H](C)[C@@H](O)[C@@H](O)[C@@H]1O)[C@H](O)CO [Lewis^a antigen] | – | – | – | – | – | – | – | – | – | – | – | – | interaction of Tlp10^LBD with complex glycans (Tlp10^LBD): interacted |
| CC[C@H](C)[C@H](N)C(=O)O [isoleucine] | – | + | site A | attractants | 30.8 ± 7 µM | 51.2 ± 1.2 µM | 48.1 ± 5 µM | + | 37.9 ± 7 µM | 37.9 ± 7 µM | 28.1 ± 6 µM | – | Tlp10-mediated chemotactic response type (C. jejuni 11168-O [4]): chemoattractant response |
| O=C(O)CC(O)C(=O)O (stereo not shown) [malate] | – | + | site B | attractants | 161 ± 23 µM | 215 ± 31 µM | 176 ± 10 µM | – | 168 ± 19 µM | 168 ± 19 µM | 184 ± 14 µM | – | – |
| O=C[C@H](O)[C@@H](O)[C@@H](O)[C@H](O)CO [galactose] | One-log increase in migration | + | site B | repellent | – | – | – | + | – | – | – | increased | effect on adherence to all cell lines tested [5]: suppressed the adherence; Tlp10-mediated chemotactic response type (C. jejuni 11168-O [6]): repellent response; reduction of biofilm formation compared to untreated cells (C. jejuni 11168-O [7]; wild-type C. jejuni 11168-O): up to 46%; change in biofilm formation (C. jejuni 11168-O [7]; Δtlp10^LBD mutant): no significant change |
| Fucα1–2Galβ1–3GalNAcβ1–4(Neu5Acα2–3) Galβ1–4Glc [human ganglioside GM1] | – | – | – | – | – | – | – | – | – | – | – | – | interaction of Tlp10^LBD with complex glycans (Tlp10^LBD): interacted |
| c1ncc2nc[nH]c2n1 [purine] | not significantly affected | + | site A | – | 19 ± 2 µM | 34 ± 3 µM | 29 ± 8 µM | + | 21 ± 6 µM | 21 ± 6 µM | 16 ± 1 µM | – | – |
| rhamnose | not significantly affected | + | site B | – | – | – | – | + | – | – | – | No significant differences | Kd (Tlp10^LBD H193A; [8]): 9.8 ± 0.95 µM; Kd (Tlp10^LBD N120A; [9]): 17.9 ± 3.7 µM; Kd (Tlp10^LBD N115A; [10]): 18.2 ± 1.9 µM; Kd (Tlp10^LBD wild type [2]; [11]): 11.1 ± 2 µM; Kd (Tlp10^LBD Y70A; [12]): 8.2 ± 3 µM |
| Cc1ncc(C[n+]2csc(CCO)c2C)c(N)n1 [thiamine] | increase in migration | + | both site A and site B with a preference for site B | repellent response | 50.6 ± 6 µM | 58.3 ± 9 µM | 49.2 ± 10 µM | + | 59.4 ± 13 µM | 59.4 ± 13 µM | 62 ± 17 µM | – | – |
| N=C(N)NCCC[C@H](N)C(=O)O [arginine] | increase in migration | + | site A | repellent response | 29 ± 8 µM | 50.1 ± 8 µM | 41.9 ± 12 µM | + | 27.9 ± 3 µM | 27.9 ± 3 µM | 19.1 ± 12 µM | – | Tlp10-mediated chemotactic response type (C. jejuni 11168-O [4]): chemorepellent response |
| OC[C@H]1OC(O)[C@@H](O)[C@@H](O)[C@@H]1O (stereo partly shown) [mannose] | – | + | site B | attractants | 32.1 ± 12 µM | 46.4 ± 12 µM | 52.1 ± 10 µM | + | 39.6 ± 9 µM | 39.6 ± 9 µM | 43.3 ± 3 µM | decreased | Tlp10-mediated chemotactic response type (C. jejuni 11168-O [6]): attractant response |
| CC(=O)N[C@H]1[C@H]([C@H](O)[C@H](O)CO)OC(O)(C(=O)O)C[C@@H]1O (stereo partly shown) [sialic acid] | – | + | site B | – | 20.4 ± 9 µM | 37.1 ± 6 µM | 34.9 ± 13 µM | + | 29.3 ± 6.9 µM | 29.3 ± 6.9 µM | 24.1 ± 7 µM | No significant differences | – |
| C[C@H](O)[C@@H](O)[C@@H](O)[C@H](O)C=O [fucose] | – | + | site B | attractants | 28 ± 3 µM | 19.2 ± 4 µM | 22 ± 2 µM | + | 30 ± 4.1 µM | 30 ± 4.1 µM | 34 ± 7 µM | decreased | effect on adherence to all cell lines tested [5]: suppressed the adherence; also recorded: less effective than that by galactose; Tlp10-mediated chemotactic response type (C. jejuni 11168-O [6]): attractant response |
